A word on the pIC50: it is −log10 of the IC50, conventionally taken in molar units.

Among the data in ChEMBL document CHEMBL1147229, “Isolation and characterization of new epothilone analogues from recombinant Myxococcus xanthus fermentations” (J Nat Prod, 2003) are IC50 values, retold here.

What all share (assay type): functional, cell-based
The subject of one assay is MCF7. The experiment in a line: Cytotoxicity against human MCF7 cells after 3 days by SRB assay. The conditions noted are these: MCF7, 72 h. The method, boiled down: (§1)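 Cells kept in RPMI-1640 with 2 mM L-glutamine, 25 mM HEPES and 10% FBS at 37 °C, 5% CO2. Seeding per well: MCF-7 5000, NCI/ADR 7500, NCI-H460 5000, SF-268 7500; 24 h adherence. Compound at 0.001 to 1000 nM, triplicate wells, 3 days. TCA fixation 1 h at 4 °C, 0.2% SRB 20 min, bound dye extracted in 10 mM Tris, absorbance at 515 nm.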
For orientation: The SRB assay estimates cell density from bound dye.

The nature of assay [1]: Cytotoxicity against human NCI/ADR cells after 3 days by SRB assay. As to conditions: NCI/ADR-RES, 72 h. In a few lines: as §1
The next assay relates to NCI-H460. The experiment in a line: Cytotoxicity against human NCI-H460 cells after 3 days by SRB assay. The conditions noted are these: NCI-H460, 72 h. In a few lines:
as §1

The test system of a further assay is SF-268. The assay can be described thus: Cytotoxicity against human SF268 cells after 3 days by SRB assay. The conditions noted are these: SF-268, 72 h. In a few lines:
as §1

pIC50: −log10 of the molar value.

With `CC1=C/C[C@@H](/C(C)=C/c2csc(C)n2)OC(=O)C[C@H](O)C(C)(C)C(=O)[C@H](C)[C@@H](O)[C@@H](C)C\C=C\1`, the pIC50 with MCF7 is 7.33; in assay [1], 6.60; in the assay on NCI-H460 it was 7.33; with SF-268, 7.04.
For the compound `CC1=C/C[C@@H](/C(C)=C/c2csc(C)n2)OC(=O)C[C@H](O)C(C)C(=O)[C@H](C)[C@@H](O)[C@@H](C)C\C=C\1` (stereo not given in full), the pIC50 in the assay on MCF7 was 6.60; in assay [1], 6.40; with NCI-H460, 6.46; with SF-268 it was 6.41.
The corresponding values for `C/C1=C/C[C@@H](/C(C)=C/c2csc(C)n2)OC(=O)C[C@H](O)C(C)(C)C(=O)[C@H](C)[C@@H](O)[C@@H](C)C(=O)CC1` are 6.30, below 6.00, below 6.00 and below 6.00.
The corresponding values for `C/C(=C\c1csc(C)n1)[C@@H]1C/C=C\CCC[C@H](C)[C@H](O)[C@@H](C)C(=O)C(C)(C)[C@@H](O)CC(=O)O1` [EPOTHILONE C] are 7.01, 6.51, 6.55 and 6.47.
The corresponding values for `C/C1=C/C[C@@H](/C(C)=C/c2csc(C)n2)OC(=O)C[C@H](O)C(C)(C)C(=O)[C@H](C)[C@@H](O)[C@@H](C)CCC1` [EPOTHILONE D] are 7.80, 7.36, 7.52 and 7.74.
